Experimental findings from ChEMBL document CHEMBL3351658, “Exploring human parainfluenza virus type-1 hemagglutinin-neuraminidase as a target for inhibitor discovery” (J Med Chem, 2014) are described below.

A short description of series [1]: Inhibition of hemagglutinin activity of human parainfluenza virus 1 C35 hemagglutinin-neuraminidase incubated for 20 mins in presence of chicken red blood cells. More on the design: species or system Human respirovirus 1. In a few lines:
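HI used hPIV-1 strain C-35 grown in LLC-MK2 cells, with clarified supernatant ultrafiltered ≥10-fold. Compounds were diluted in PBS, mixed with virus (1 HAU final) and held 20 min at room temperature. Ice-cold 0.5% chicken RBC were added on ice, then 1 h 30 min at 4 °C. Run in duplicate, maximum 250 µM. IC50 is the concentration matching agglutination of a 0.5 HAU virus-only well.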

Series [2] has as its system LLC-MK2. The series can be described thus: (§1) Cytotoxicity against rhesus monkey LLC-MK2 cells assessed as cell viability at 250 uM after 48 hrs by MTT assay. It counts as cell-based, Macaca mulatta. The note with it: llc-mk2, 48 h, 250 µM. Summed up:
(§2)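 LLC-MK2 cells were kept in EMEM with 1% glutamine (200 mM) and 2% FBS at 37 °C under 5% CO2. They were exposed in triplicate to 250 µM of each compound for 48 h. Viability was read by MTT or AlamarBlue assay.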
For orientation: Formazan colour is commonly taken as a measure of viable cells.

The test system of series [3] is LLC-MK2. The series can be described thus: (§3) Cytotoxicity against rhesus monkey LLC-MK2 cells assessed as cell viability at 250 uM after 48 hrs by alamar blue assay. It counts as cell-based, Macaca mulatta. The conditions noted are these: llc-mk2, 48 h, 250 µM. Summed up:
as §2
On the technique in general: Resazurin is reduced to fluorescent resorufin, in cell work by metabolically active cells.

Series [4] in a line: as §1. It counts as cell-based, Macaca mulatta. The conditions noted are these: LLC-MK2 cells, read-out: Activity. In a few lines: as §2
Series [5] can be described thus: as §3. It counts as cell-based, Macaca mulatta. The conditions noted are these: LLC-MK2 cells, read-out: Activity. In a few lines:
as §2

As for `CC(=O)N[C@H]1[C@H]([C@H](O)[C@H](O)CO)OC(C(=O)[O-])=C[C@@H]1N=[N+]=[N-].[Na+]`, the IC50 (usually the concentration that inhibits the measured activity by half) in series [1] worked out at 3500 nM. For the same molecule, the Activity entry in the series with LLC-MK2 [2] and in the series with LLC-MK2 [3] was “Non-toxic” in each case.
As to `CC(=O)N[C@H]1[C@H]([C@H](O)[C@H](O)CO)OC(C(=O)[O-])=C[C@@H]1O.[Na+]`, the IC50 in series [1] was found to be 15900 nM. The Activity entry in the series on LLC-MK2 [2] and in the series with LLC-MK2 [3] was “Non-toxic” in each case.
In the case of `CC(=O)N[C@H]1[C@H]([C@H](O)[C@H](O)CO)OC(C(=O)[O-])=C[C@@H]1N.[Na+]`, the concentration for half-maximal inhibition (IC50) in series [1] is over 250000 nM. In addition, the Activity result with LLC-MK2 [2] and in the series with LLC-MK2 [3] was “Non-toxic” throughout.
Turning to `CC(=O)N[C@H]1[C@H]([C@H](O)[C@H](O)CO)OC(C(=O)[O-])=C[C@@H]1NC(=N)N.[Na+]`, the 50% inhibitory concentration (IC50) in series [1] is over 250000 nM. Moreover, the Activity entry in the series on LLC-MK2 [2] and in the series on LLC-MK2 [3] was “Non-toxic” throughout.
For the molecule `CC(C)C(=O)N[C@H]1[C@H]([C@H](O)[C@H](O)CO)OC(C(=O)[O-])=C[C@@H]1N=[N+]=[N-].[Na+]`, the 50% inhibitory concentration (IC50) in series [1] amounted to 80 nM. The Activity entry in the series on LLC-MK2 [2] and in the series on LLC-MK2 [3] was “Non-toxic” in each case.
For `CC(C)C(=O)N[C@H]1[C@H]([C@H](O)[C@H](O)CO)OC(C(=O)O)=C[C@@H]1O`, the IC50 in series [1] was found to be 490 nM. Further, the viability at 48 h, 250 µM in series [4] and in series [5] was 93% throughout.
As for `CC(C)C(=O)N[C@H]1[C@H]([C@H](O)[C@H](O)CO)OC(C(=O)[O-])=C[C@@H]1N.[Na+]`, the half-maximal inhibitory concentration (IC50) in series [1] is 7290 nM. In addition, the Activity entry in the series on LLC-MK2 [2] and with LLC-MK2 [3] was “Non-toxic” each time.
Regarding `CC(C)C(=O)N[C@H]1[C@H]([C@H](O)[C@H](O)CO)OC(C(=O)[O-])=C[C@@H]1NC(=N)N.[Na+]`, the IC50 in series [1] is over 250000 nM. For the same molecule, the Activity result in the series on LLC-MK2 [2] and in the series on LLC-MK2 [3] was “Non-toxic” each time.
As to `[N-]=[N+]=N[C@H]1C=C(C(=O)[O-])O[C@@H]([C@H](O)[C@H](O)CO)[C@@H]1NC(=O)C1CC1.[Na+]`, the IC50 in series [1] is 320 nM. Besides, the Activity result in the series on LLC-MK2 [2] and in the series with LLC-MK2 [3] was “Non-toxic” each time.
With `[N-]=[N+]=N[C@H]1C=C(C(=O)[O-])O[C@@H]([C@H](O)[C@H](O)CO)[C@@H]1NC(=O)C1CCC1.[Na+]`, in series [1], the half-inhibitory concentration (IC50) amounted to 930 nM. Also, the Activity entry with LLC-MK2 [2] and in the series with LLC-MK2 [3] was “Non-toxic” each time.
Take `CCC(C)C(=O)N[C@H]1[C@H]([C@H](O)[C@H](O)CO)OC(C(=O)[O-])=C[C@@H]1N=[N+]=[N-].[Na+]` (some centres not stated): in series [1], the half-inhibitory concentration (IC50) turned out to be 320 nM. Further, the Activity result in the series on LLC-MK2 [2] and in the series with LLC-MK2 [3] was “Non-toxic” throughout.
In the case of `C/C=C(\C)C(=O)N[C@H]1[C@H]([C@H](O)[C@H](O)CO)OC(C(=O)[O-])=C[C@@H]1N=[N+]=[N-].[Na+]`, the IC50 in series [1] is 3000 nM. Moreover, the Activity result in the series on LLC-MK2 [2] and with LLC-MK2 [3] was “Non-toxic” each time.
As for `CC(O)C(=O)N[C@H]1[C@H]([C@H](O)[C@H](O)CO)OC(C(=O)[O-])=C[C@@H]1N=[N+]=[N-].[Na+]` (some centres not stated), the IC50 in series [1] turned out to be 40000 nM. The Activity entry with LLC-MK2 [2] and in the series with LLC-MK2 [3] was “Non-toxic” throughout.
In the case of `CC(CO)C(=O)N[C@H]1[C@H]([C@H](O)[C@H](O)CO)OC(C(=O)[O-])=C[C@@H]1N=[N+]=[N-].[Na+]` (some centres not stated), the 50% inhibitory concentration (IC50) in series [1] is 3000 nM. Moreover, the Activity entry in the series on LLC-MK2 [2] and with LLC-MK2 [3] was “Non-toxic” in each case.
